In ChEMBL document CHEMBL1921795, “Discovery, synthesis, and structure-activity relationship development of a series of N-4-(2,5-dioxopyrrolidin-1-yl)phenylpicolinamides (VU0400195, ML182): characterization of a novel positive allosteric modulator of the metabotropic glutamate receptor 4 (mGlu(4)) with oral efficacy in an …” (J Med Chem, 2011):
pEC50, pIC50: −log10 of the molar value. Active and inactive are the calls of the source.

What was measured:
Rattus norvegicus [1] = test: Volume of distribution at steady state in Sprague-Dawley rat at 1 mg/kg, iv by LC/MS analysis; assay type: ADME, organism-based; design: dose 1 mg/kg, route intravenous; conditions: in vivo
Method in brief: (§1)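 Male Sprague-Dawley rats (n=2, 250-300 g), carotid and jugular cannulated; 1 mg/kg iv via jugular catheter in 20% DMSO/80% saline. Arterial blood from pre-dose to 24 h, EDTA plasma analysed by LC/MS/MS; noncompartmental analysis of individual profiles.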

Rattus norvegicus [2] = test: Oral bioavailability in Sprague-Dawley rat at 10 mg/kg by LC/MS analysis; assay type: ADME, organism-based; conditions: in vivo
[3] = AUC (0 to 6 hrs) in Sprague-Dawley rat hepatic portal vein plasma at 10 mg/kg, po; assay type: ADME, organism-based; design: time < 6 hr, dose 10 mg/kg, route oral
Rattus norvegicus [4] = test: AUC (0 to 24 hrs) in Sprague-Dawley rat at 1 mg/kg, iv by LC/MS analysis; assay type: ADME, organism-based, Plasma; design: time < 24 hr, dose 1 mg/kg, route intravenous; conditions: in vivo
Method in brief: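 Male Sprague-Dawley rats (n=2, 250-300 g) with carotid artery and jugular vein catheters, acclimated about one week, fed ad libitum. Dose given through the jugular catheter in 20% DMSO/80% saline at 1 mL/kg. Carotid blood drawn pre-dose and at 2, 7, 15, 30 min and 1, 2, 4, 7, 24 h into chilled EDTA tubes. Plasma measured by LC/MS/MS; parameters from noncompartmental analysis of individual profiles.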

Brain [5] = test: AUC (0 to 6 hrs) in Sprague-Dawley rat brain at 10 mg/kg, po; assay type: ADME, organism-based; design: time < 6 hr, dose 10 mg/kg, route oral; conditions: in vivo
[6] = Ratio of AUC in brain to plasma in Sprague-Dawley rat
Rattus norvegicus [7] = test: Half life in Sprague-Dawley rat at 1 mg/kg, iv by LC/MS analysis; assay type: ADME, organism-based; design: dose 1 mg/kg, route intravenous; conditions: in vivo; method in brief: as §1
Rattus norvegicus [8] = test: AUC (0 to 24 hrs) in Sprague-Dawley rat at 10 mg/kg, po by LC/MS analysis; assay type: ADME, organism-based, Plasma; design: time < 24 hr, dose 10 mg/kg, route oral; conditions: in vivo
Rattus norvegicus [9] = test: Cmax in Sprague-Dawley rat at 10 mg/kg, po by LC/MS analysis; assay type: ADME, organism-based; design: dose 10 mg/kg, route oral; conditions: in vivo
Cytochrome P450 2D6 = Cytochrome P450 2D6 (Homo sapiens, UniProt P10635); test: Inhibition of CYP2D6 in human liver microsomes using […] as substrate; assay type: ADME, Microsome
Method in brief: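 Pooled human liver microsomes (0.1 mg/mL) with probe cocktail (phenacetin 10 µM, diclofenac 5 µM, dextromethorphan 5 µM, midazolam 2 µM) in 0.1 M phosphate pH 7.4; compound 100 nM–30 µM in duplicate, 15 min preincubation at 37 °C, then 1 mM NADPH for 8 min. LC/MS/MS of metabolite formation; IC50 derived.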

Plasma [10] = test: Fraction unbound in rat plasma by equilibrium dialysis; assay type: ADME, cell-free
Method in brief: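 Rat plasma spiked with compound, equilibrium dialysis against 25 mM phosphate buffer pH 7.4 for 4 h at 37 °C with shaking; both chambers matrix-matched, acetonitrile-extracted and quantified by LC/MS/MS; triplicate.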

[11] = Intrinsic clearance in rat hepatic microsomes at 1 uM by LC/MS/MS analysis; assay type: ADME, Microsome; conditions: rat liver microsomes
Brain [12] = test: Fraction unbound in rat brain homogenate by equilibrium dialysis; assay type: ADME, tissue-based
Plasma [13] = test: Fraction unbound in human plasma; assay type: ADME, cell-free
Cytochrome P450 2C19 = Cytochrome P450 2C19 (Homo sapiens, UniProt P33261); test: Inhibition of CYP2C19 in human liver microsomes using S-mephenytoin as substrate; assay type: ADME, Microsome
Cytochrome P450 1A2 = target: T1, Cytochrome P450 1A2 (Homo sapiens, UniProt P05177); test: Inhibition of CYP1A2 in human liver microsomes using phenacetin as substrate
T1 sequence (P05177 whole entry): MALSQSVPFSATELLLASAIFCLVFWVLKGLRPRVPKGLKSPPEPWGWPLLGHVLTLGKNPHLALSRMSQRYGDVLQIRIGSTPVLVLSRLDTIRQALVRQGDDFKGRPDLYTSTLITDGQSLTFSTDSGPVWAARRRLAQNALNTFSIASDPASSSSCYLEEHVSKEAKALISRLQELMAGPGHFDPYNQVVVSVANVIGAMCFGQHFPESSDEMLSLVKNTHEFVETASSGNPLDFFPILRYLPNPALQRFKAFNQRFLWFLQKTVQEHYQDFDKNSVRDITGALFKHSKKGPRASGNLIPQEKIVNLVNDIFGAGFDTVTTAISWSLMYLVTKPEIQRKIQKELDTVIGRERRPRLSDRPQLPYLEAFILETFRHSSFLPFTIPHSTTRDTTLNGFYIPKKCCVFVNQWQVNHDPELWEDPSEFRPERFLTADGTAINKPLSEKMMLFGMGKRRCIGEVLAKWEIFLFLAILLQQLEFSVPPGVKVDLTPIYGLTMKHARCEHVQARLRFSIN

Cytochrome P450 2C9 = Cytochrome P450 2C9 (Homo sapiens, UniProt P11712); test: Inhibition of CYP2C9 in human liver microsomes using diclofenac as substrate
Cytochrome P450 3A4 = Cytochrome P450 3A4 (Homo sapiens, UniProt P08684); test: Inhibition of CYP3A4 in human liver microsomes using […] as substrate; assay type: ADME, Microsome
[14] = Intrinsic clearance in human hepatic microsomes; assay type: ADME, Microsome; conditions: human liver microsomes
Rattus norvegicus [15] = test: Reversal of haloperidol-induced catalepsy in Sprague-Dawley rat at 56.6 mg/kg, po administered 60 mins after haloperidol-challenge measured after 30 mins; assay type: functional, organism-based; design: dose 56.6 mg/kg
Method in brief: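 Male Sprague-Dawley rats (275–300 g). Haloperidol 0.75 mg/kg i.p. (in 8.5% lactic acid, pH 6) given 60 min before oral compound (0.1–56.6 mg/kg) or vehicle (10% Tween 80). Catalepsy tested 30 min later: forepaws placed on a horizontal bar 6 cm high; latency to remove paws timed, 30 s cutoff.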

[16] = target: Metabotropic glutamate receptor 6 (Homo sapiens, UniProt O15303); test: Positive allosteric modulator activity at human mGlu6 receptor at 10 uM by thallium flux assay
Method in brief: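 Cells expressing human mGlu6 with GIRK channels, thallium flux double-addition protocol. 10 µM compound or vehicle was added, then a full glutamate concentration-response 2.5 min later. A left shift >2-fold was scored as potentiator activity. A right shift >2-fold or max depression ≥75% was scored as antagonist activity. Mean ± SEM of three experiments in singlicate.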

Chain of Cytochrome P450 2C9 (P11712 whole entry): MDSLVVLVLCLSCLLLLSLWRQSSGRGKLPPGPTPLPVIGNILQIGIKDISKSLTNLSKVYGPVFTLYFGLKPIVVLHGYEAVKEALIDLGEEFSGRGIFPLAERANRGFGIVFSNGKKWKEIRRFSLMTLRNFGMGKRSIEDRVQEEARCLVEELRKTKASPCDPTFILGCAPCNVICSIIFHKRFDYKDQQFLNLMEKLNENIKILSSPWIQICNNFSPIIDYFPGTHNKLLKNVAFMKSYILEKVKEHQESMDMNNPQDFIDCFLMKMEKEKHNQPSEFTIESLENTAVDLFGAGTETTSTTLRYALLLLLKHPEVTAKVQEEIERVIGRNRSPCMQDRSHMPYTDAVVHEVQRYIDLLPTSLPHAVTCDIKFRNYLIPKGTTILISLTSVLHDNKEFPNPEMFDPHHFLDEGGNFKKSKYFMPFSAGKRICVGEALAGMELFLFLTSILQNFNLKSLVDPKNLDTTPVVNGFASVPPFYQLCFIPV
Chain of Cytochrome P450 2D6 (P10635 whole entry): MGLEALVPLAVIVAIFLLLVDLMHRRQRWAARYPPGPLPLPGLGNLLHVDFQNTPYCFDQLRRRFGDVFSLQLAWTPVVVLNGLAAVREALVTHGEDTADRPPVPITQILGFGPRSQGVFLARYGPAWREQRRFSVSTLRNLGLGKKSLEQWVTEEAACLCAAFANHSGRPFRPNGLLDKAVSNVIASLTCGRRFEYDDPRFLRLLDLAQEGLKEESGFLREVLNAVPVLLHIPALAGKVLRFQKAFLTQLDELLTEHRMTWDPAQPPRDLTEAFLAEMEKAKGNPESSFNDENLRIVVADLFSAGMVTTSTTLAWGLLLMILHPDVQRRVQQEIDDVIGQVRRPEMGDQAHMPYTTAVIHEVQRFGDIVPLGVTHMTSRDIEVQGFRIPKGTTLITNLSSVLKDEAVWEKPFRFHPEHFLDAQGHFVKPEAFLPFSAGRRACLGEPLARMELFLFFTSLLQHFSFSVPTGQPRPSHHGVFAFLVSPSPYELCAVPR
Chain of Cytochrome P450 2C19 (P33261 whole entry): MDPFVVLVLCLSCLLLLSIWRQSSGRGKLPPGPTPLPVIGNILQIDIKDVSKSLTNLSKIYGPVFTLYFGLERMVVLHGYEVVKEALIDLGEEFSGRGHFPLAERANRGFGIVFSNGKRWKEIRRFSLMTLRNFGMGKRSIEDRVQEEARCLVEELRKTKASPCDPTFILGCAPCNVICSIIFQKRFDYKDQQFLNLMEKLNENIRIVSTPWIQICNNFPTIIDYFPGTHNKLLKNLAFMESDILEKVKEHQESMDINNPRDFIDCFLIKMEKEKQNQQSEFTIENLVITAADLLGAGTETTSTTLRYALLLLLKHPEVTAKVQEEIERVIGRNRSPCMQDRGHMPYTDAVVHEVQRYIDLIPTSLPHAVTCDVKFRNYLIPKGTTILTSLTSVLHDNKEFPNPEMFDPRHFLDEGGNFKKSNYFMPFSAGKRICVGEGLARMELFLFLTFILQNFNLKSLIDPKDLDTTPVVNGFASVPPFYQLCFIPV
Chain of Metabotropic glutamate receptor 6 (O15303 whole entry): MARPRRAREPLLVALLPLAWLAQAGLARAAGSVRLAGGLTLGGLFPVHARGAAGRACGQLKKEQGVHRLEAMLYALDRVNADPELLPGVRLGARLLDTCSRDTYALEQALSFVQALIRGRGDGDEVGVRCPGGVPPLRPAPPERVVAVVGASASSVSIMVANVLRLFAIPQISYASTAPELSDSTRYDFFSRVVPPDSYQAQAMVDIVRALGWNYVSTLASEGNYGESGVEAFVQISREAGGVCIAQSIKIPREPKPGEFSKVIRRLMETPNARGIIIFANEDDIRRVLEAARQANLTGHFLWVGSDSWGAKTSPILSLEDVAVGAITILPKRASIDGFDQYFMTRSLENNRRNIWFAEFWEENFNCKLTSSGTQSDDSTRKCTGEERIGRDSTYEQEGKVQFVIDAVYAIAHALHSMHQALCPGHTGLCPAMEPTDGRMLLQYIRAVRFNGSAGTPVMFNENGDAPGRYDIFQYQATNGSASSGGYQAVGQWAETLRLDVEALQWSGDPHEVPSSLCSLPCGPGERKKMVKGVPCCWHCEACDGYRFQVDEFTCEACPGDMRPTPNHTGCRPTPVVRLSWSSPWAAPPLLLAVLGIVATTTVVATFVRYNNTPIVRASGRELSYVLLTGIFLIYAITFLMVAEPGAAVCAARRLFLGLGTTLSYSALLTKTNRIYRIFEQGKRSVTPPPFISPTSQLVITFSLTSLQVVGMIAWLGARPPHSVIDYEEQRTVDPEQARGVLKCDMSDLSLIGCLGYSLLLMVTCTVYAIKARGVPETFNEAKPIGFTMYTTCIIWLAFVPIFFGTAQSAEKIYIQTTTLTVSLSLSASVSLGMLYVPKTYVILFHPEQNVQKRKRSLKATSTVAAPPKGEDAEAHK
Chain of Cytochrome P450 3A4 (P08684 whole entry): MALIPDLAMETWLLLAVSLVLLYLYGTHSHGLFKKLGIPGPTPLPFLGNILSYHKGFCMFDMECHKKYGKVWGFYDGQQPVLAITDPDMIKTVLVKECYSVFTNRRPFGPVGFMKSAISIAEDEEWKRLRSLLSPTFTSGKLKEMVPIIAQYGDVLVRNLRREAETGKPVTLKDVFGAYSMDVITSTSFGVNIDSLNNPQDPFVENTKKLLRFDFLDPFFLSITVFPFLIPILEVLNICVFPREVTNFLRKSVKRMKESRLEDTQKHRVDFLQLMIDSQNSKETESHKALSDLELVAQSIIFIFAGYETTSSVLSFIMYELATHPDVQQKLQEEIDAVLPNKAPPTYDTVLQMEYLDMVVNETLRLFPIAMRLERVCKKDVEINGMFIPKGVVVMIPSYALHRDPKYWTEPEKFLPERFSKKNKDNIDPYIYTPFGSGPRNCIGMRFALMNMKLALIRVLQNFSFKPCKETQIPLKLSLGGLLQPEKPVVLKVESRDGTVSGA

Row | Structure (SMILES) | pIC50 (Cytochrome P450 2D6) | Fu (Plasma [10]) | CLint scaled at 1 µM [11] | Fu (Brain [12]) | Fu (Plasma [13]) | pIC50 (Cytochrome P450 2C19) | pIC50 (Cytochrome P450 1A2) | pIC50 (Cytochrome P450 2C9) | CLint scaled [14] | further results
1 | Cl.O=C(Nc1ccc(N2C(=O)[C@@H]3[C@H](C2=O)[C@@H]2C=C[C@H]3C2)c(Cl)c1)c1ccccn1 | – | – | – | – | – | – | – | – | – | Vdss (Rattus norvegicus [1]): 18 L/kg; F (Rattus norvegicus [2]): 97%; AUC(0-t) at 6 h [3]: 8.48 nM·h; AUC (Rattus norvegicus [4]): 454 ng·h/mL; AUC (Brain [5]): 800 nM·h; Kp [6]: 0.93; t1/2 (Rattus norvegicus [7]): 40.4 min; AUC (Rattus norvegicus [8]): 4354 ng·h/mL; Cmax (Rattus norvegicus [9]): 238 ng/mL
2 | O=C(Nc1ccc(N2C(=O)CC(c3ccccc3)C2=O)c(Cl)c1)c1ccccn1 (racemic) | < 4.52 | 0.17% | 32.6 mL/min/kg | 1.4% | 0.02% | 4.75 | 5.05 | 5.06 | 19.9 mL/min/kg | pIC50 (Cytochrome P450 3A4): < 4.52
3 | Cc1cc(C)n(-c2cc(NC(=O)CN3CCN(C)CC3)nc(-c3ccco3)n2)n1 | – | – | – | – | – | – | – | – | – | Activity (Rattus norvegicus [15]): Active
4 | O=C(Nc1ccc(N2C(=O)[C@@H]3[C@H](C2=O)[C@@H]2C=C[C@H]3C2)c(Cl)c1)c1ccccn1 (mixture of isomers) | < 4.52 | 3.2% | 53 mL/min/kg | 7.6% | 4.1% | < 4.52 | < 4.52 | < 4.52 | 19.7 mL/min/kg | pEC50 [16]: < 5.00
